Measured values: ChEMBL document CHEMBL5661966, “Aurora B couples chromosome alignment with anaphase by targeting BubR1, Mad2, and Cenp-E to kinetochores” (J Cell Biol, 2003)
Calls of active or inactive are those of the source. The rule behind the calls is not given here.

Key:
[1] = test system: HeLa; test: Induction of cell cycle arrest in human HeLa cells assessed as mitotic index measured after 6 hrs relative to control; format: functional
[2] = Inhibition of reassociation of kinetochore with BubR1 in human DLD-1 cells assessed as inter-kinetochore distance measured for 40 mins (reference value: 0.89+/-0.20 uM); format: functional
[3] = Inhibition of reassociation of kinetochore with BubR1 in human DLD-1 cells assessed as BubR1/ACA fluorescence ratio measured for 40 mins (reference value: 2.23+/-1.21); format: functional
[4] = test system: HeLa; test: Induction of cell cycle arrest in human HeLa cells assessed as increase in cyclin B1 level measured after 2 hrs by immunoblot analysis; format: functional, cell-based
In short: (§1)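 Mitotic HeLa cells were collected by selective detachment after a 12-h nocodazole block, washed free of nocodazole, and replated in the drug combinations. Cells were harvested at set times. Mitotic index was scored by MPM-2 reactivity, cyclin B1 was measured by immunoblot, and DNA content was read as histograms.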

[5] = test system: DLD-1; test: Induction of cell cycle arrest in human DLD-1 cells assessed as accumulation of cells at mitotic stage upto 6 hrs by SEM analysis; format: functional, cell-based
[6] = test system: HeLa; test: Induction of mitosis in human HeLa cells assessed as cyclin B1 level at 18 hrs by flow cytometric analysis; format: functional, cell-based
[7] = test system: HeLa; test: Induction of cell cycle arrest in human HeLa cells assessed as accumulation of cells at mitotic stage measured after 2 hrs; format: functional, cell-based; in short: as §1
[8] = test system: DLD-1; test: Effect on human DLD-1 cells assessed as localization of Aurora B to centromere measured after 1 hr by immunofluorescence imaging analysis; format: functional, cell-based
[9] = test system: DLD-1; test: Inhibition of sister chromatid separation in human DLD-1 cells; format: functional, cell-based
[10] = test system: HeLa; test: Induction of cell cycle arrest in 12 hrs nocodazole block pretreated human HeLa cells assessed as mitotic stage exit in presence of nocodazole measured after 4 hrs; format: functional, cell-based
In short: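 HeLa cells were held in a nocodazole block for 2 or 12 h, and mitotic cells were harvested. They were replated in nocodazole alone or nocodazole plus test drug. Mitotic index was scored by MPM-2 reactivity after 4 h.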

[11] = test system: DLD-1; test: Effect on human DLD-1 cells assessed as reduction in kinetochore bound CenP-E measured after 1 hr by immunofluorescence imaging analysis; format: functional, cell-based
[12] = test system: DLD-1; test: Effect on human DLD-1 cells assessed as reduction in kinetochore bound BubR1 measured after 1 hr by immunofluorescence imaging analysis; format: functional, cell-based
[13] = test system: A549; test: Induction of endoreduplication in human A549 cells measured after 48 hrs; format: functional, cell-based
[14] = test system: hTERT-HME1; test: Induction of endoreduplication in human HME cells measured after 48 hrs; format: functional, cell-based
[15] = test system: DLD-1; test: Effect on human DLD-1 cells assessed as reduction in fluorescence intensity of kinetochore bound BubR1/ACA ratio in presence of nocodazole measured by immunofluorescence imaging analysis relative to control; format: functional; set-up: scale not given: the % may be the effect or the level left
[16] = test system: DLD-1 (Homo sapiens); test: Effect on paclitaxel pretreated human DLD-1 cells assessed as compromising of microtubule polymerization induced spindle check point function
[17] = test system: HeLa; test: Induction of mitosis in human HeLa cells assessed as peaked mitotic index at 10 hrs by flow cytometric analysis; format: functional, cell-based
[18] = biological target: Mitotic checkpoint serine/threonine-protein kinase BUB1 beta (Homo sapiens) (UniProt O60566); test: Inhibition of BubR1 immunoprecipitate phosphorylation in mitotic human HeLa cells released from G1/S blocks; format: cell-based
[19] = test system: DLD-1; test: Effect on human DLD-1 cells assessed as localization of survivin to centromere measured after 1 hr by immunofluorescence imaging analysis; format: functional, cell-based
[20] = test system: HeLa; test: Induction of cell cycle arrest in human HeLa cells assessed as increase in cyclin B1 level measured after 1 hr by immunoblot analysis; format: functional, cell-based; in short: as §1
[21] = test system: DLD-1; test: Effect on human DLD-1 cells assessed as reduction in kinetochore bound Mad2 measured after 1 hr by immunofluorescence imaging analysis; format: functional, cell-based
[22] = test system: DLD-1; test: Inhibition of chromosome alignment in human DLD-1 cells assessed as reduction of metaphase and anaphase spindle proportion for 1 hr; format: functional, cell-based
[23] = biological target: Mitotic checkpoint serine/threonine-protein kinase BUB1 beta (Homo sapiens) (UniProt O60566); test: Inhibition of BubR1 phosphorylation in mitotic human HeLa cells released from G1/S blocks by immunoblotting analysis; format: cell-based
[24] = test system: DLD-1; test: Inhibition of chromosome alignment in human DLD-1 cells assessed as abnormal chromosome appearance upto 6 hrs; format: functional, cell-based
[25] = biological target: Mitotic checkpoint serine/threonine-protein kinase BUB1 beta (Homo sapiens) (UniProt O60566); test: Inhibition of BubR1 phosphorylation in mitotic human HeLa cells released from G1/S blocks in presence of nocodazole by immunoblotting analysis; format: cell-based
[26] = test system: HeLa; test: Effect on nocodazole pretreated human HeLa cells assessed as compromising of microtubule polymerization induced spindle check point function; format: functional, cell-based

Chain of Mitotic checkpoint serine/threonine-protein kinase BUB1 beta (Homo sapiens) (O60566 whole entry): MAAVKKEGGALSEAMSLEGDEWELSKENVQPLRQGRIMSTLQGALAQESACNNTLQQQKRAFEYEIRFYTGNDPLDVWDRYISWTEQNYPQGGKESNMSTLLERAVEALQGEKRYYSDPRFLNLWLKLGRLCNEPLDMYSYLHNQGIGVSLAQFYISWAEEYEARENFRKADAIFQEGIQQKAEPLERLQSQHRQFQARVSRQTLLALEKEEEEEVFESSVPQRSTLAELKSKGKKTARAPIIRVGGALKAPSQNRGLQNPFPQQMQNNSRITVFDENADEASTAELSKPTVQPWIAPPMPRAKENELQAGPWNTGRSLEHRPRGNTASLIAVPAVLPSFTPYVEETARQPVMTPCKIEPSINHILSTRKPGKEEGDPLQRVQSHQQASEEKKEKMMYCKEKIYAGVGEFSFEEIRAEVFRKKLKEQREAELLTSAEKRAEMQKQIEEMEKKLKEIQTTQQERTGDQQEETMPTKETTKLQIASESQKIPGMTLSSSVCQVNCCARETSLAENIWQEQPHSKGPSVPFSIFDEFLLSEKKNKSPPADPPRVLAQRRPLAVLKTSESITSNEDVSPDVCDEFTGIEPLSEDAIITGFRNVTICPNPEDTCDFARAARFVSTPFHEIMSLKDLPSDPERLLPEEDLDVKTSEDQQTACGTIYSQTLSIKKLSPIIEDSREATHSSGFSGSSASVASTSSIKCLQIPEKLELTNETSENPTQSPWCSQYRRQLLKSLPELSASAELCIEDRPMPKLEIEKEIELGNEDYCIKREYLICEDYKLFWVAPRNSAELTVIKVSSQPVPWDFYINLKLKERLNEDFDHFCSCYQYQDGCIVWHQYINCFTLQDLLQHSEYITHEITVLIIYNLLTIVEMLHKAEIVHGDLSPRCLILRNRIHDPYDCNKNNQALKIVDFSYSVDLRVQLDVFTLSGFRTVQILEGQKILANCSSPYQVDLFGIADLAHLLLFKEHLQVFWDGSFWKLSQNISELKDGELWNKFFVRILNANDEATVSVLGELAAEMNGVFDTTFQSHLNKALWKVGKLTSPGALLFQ

## CC(=O)O[C@H]1C(=O)[C@@]2(C)[C@H]([C@H](OC(=O)c3ccccc3)[C@]3(O)C[C@H](OC(=O)[C@H](O)[C@@H](NC(=O)c4ccccc4)c4ccccc4)C(C)=C1C3(C)C)[C@]1(OC(C)=O)CO[C@@H]1C[C@@H]2O [PACLITAXEL]
[1]
  Activity: ~25%
[2]
  inter-kinetochore distance: 0.58 µm
[3]
  Activity: 3.86

## COC(=O)Nc1nc2cc(C(=O)c3cccs3)ccc2[nH]1 [NOCODAZOLE]
[1]
  Activity: ~25%
[4]
  Activity: Active
[5]
  Activity: Active
[6]
  Activity: Active
[7]
  Activity: Active

## COc1cc2c(Nc3ccc(NC(=O)c4ccccc4)cc3)ncnc2cc1OCCCN1CCOCC1
[8]
  Activity: Active
[9]
  inhibition: inactive
[10]
  Activity: Active
[11]
  Activity: Active
[12]
  Activity: Active
[13]
  Activity: Active
[14]
  Activity: Active
[15]
  Activity: 0%
[16]
  Activity: Active
[17]
  Activity: Active
[18]
  inhibition: inactive
[19]
  Activity: Active
[20]
  Activity: Active
[5]
  Activity: Active
[6]
  Activity: Active
[21]
  Activity: Active
[22]
  inhibition: Active
[23]
  inhibition: Active
[24]
  inhibition: Active
[25]
  inhibition: Active
[26]
  Activity: Active
